Laboratory results reported in ChEMBL document CHEMBL3576833, “Design and Synthesis of Acetylenyl Benzamide Derivatives as Novel Glucokinase Activators for the Treatment of T2DM” (ACS Med Chem Lett, 2015).
pEC50: −log10 of the molar value. Values after ≈ are worked out from the molar mass of the structure shown.

Columns and labels:
Hexokinase-4 = target: T1, Hexokinase-4 (Homo sapiens, UniProt P35557); test: Activation of recombinant human pancreatic glucokinase using 10 mM glucose as substrate by G6PDH coupled assay
T1 sequence (P35557 whole entry): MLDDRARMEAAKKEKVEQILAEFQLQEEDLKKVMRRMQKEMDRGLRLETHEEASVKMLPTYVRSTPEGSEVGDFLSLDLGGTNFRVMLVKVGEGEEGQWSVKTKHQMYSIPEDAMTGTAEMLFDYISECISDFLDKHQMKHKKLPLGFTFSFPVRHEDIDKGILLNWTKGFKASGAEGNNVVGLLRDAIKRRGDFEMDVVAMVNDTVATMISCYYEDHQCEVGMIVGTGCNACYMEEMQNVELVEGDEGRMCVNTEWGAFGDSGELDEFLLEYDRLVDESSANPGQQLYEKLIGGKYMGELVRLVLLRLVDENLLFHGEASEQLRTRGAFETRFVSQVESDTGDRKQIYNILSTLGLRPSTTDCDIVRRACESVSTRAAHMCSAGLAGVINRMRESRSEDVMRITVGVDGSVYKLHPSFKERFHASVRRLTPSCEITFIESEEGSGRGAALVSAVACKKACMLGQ
Procedure, shortened: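 Recombinant human pancreatic glucokinase, with glucose at 10 mM. Activity was read as the increase in GK enzyme activity. EC50, Vmax and S0.5 were derived from this. Values are means of triplicate runs.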

Mus musculus [1] = test: Antidiabetic activity in C57BL/6 mouse assessed as reduction of blood glucose AUC at 50 mg/kg, po administered 30 mins prior to glucose challenge measured over 180 mins by OGTT relative to vehicle-treated control; type: functional; parameters: scale not given: the % may be the effect or the level left
Procedure, shortened: (§1)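 Oral glucose tolerance test in C57BL/6J mice with oral dosing. Blood glucose was followed after the glucose challenge, and the result was expressed as the % reduction in blood glucose AUC.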

Mus musculus [2] = test: Antidiabetic activity in C57BL/6 mouse assessed as reduction of blood glucose AUC at 30 mg/kg, po administered 30 mins prior to glucose challenge measured over 180 mins by OGTT relative to vehicle-treated control; type: functional; parameters: scale not given: the % may be the effect or the level left; procedure, shortened: as §1
[3] = Elimination half life in ICR mouse at 3 mg/kg, iv and 10 mg/kg, po; type: ADME, organism-based; details: in vivo, read-out: beta t1/2 (converted)
[4] = Clearance in ICR mouse at 3 mg/kg, iv and 10 mg/kg, po; type: ADME, organism-based; details: in vivo
[5] = Oral bioavailability in ICR mouse at 10 mg/kg; type: ADME, organism-based; details: in vivo
[6] = Apparent permeability of the compound by PAMPA; type: physicochemical
[7] = Volume of distribution at steady state in ICR mouse at 3 mg/kg, iv and 10 mg/kg, po; type: ADME, organism-based; details: in vivo, read-out: Vdss
[8] = Solubility of the compound at pH 7.4; type: physicochemical; details: buffer
Mus musculus [9] = test: Toxicity in C57BL/6J mouse assessed as hypoglycemic effect at 30 mg/kg, po after 60 mins; type: organism-based; details: in vivo, 1 h
Procedure, shortened: (§2)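 Fasted glucose tolerance test in C57BL/6J mice. Animals were fasted and dosed orally, with no glucose challenge. Blood glucose was measured at 60 min.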

Mus musculus [10] = test: Antidiabetic activity in C57BL/6J mouse assessed as blood glucose level at 30 mg/kg, po after 60 mins by fasted glucose tolerance test; type: functional; procedure, shortened: as §2

| SMILES | pEC50 (Hexokinase-4) | Activity (Mus musculus [1]) [%] | other results |
| --- | --- | --- | --- |
| COCC#Cc1cc(O[C@@H](C)COC)cc(C(=O)Nc2ccn(C)n2)c1 | 5.73 | – | – |
| COC[C@H](C)Oc1cc(C#CCOC2CCCCO2)cc(C(=O)Nc2ccn(C)n2)c1 (stereo not given in full) | 8.22 | 44.7 | – |
| COC[C@H](C)Oc1cc(C#CCN(C)C)cc(C(=O)Nc2ccn(C)n2)c1 | 5.11 | – | – |
| COC[C@H](C)Oc1cc(C#CCNc2ncccn2)cc(C(=O)Nc2ccn(C)n2)c1 | 6.52 | – | – |
| COC[C@H](C)Oc1cc(C#Cc2ccccc2OC)cc(C(=O)Nc2ccn(C)n2)c1 | 7.68 | – | Activity (Mus musculus [2]): 49.1% |
| COC[C@H](C)Oc1cc(C#Cc2ccc3[nH]ccc3c2)cc(C(=O)Nc2ccn(C)n2)c1 | 7.92 | – | – |
| COC[C@H](C)Oc1cc(C#Cc2ccc3c(c2)OCO3)cc(C(=O)Nc2ccn(C)n2)c1 | 7.52 | – | – |
| COC[C@H](C)Oc1cc(C#Cc2ccc(N)cc2)cc(C(=O)Nc2ccn(C)n2)c1 | 7.47 | 53.5 | – |
| COC[C@H](C)Oc1cc(C#Cc2cccc(N)c2)cc(C(=O)Nc2ccn(C)n2)c1 | 7.57 | 52.1 | Activity (Mus musculus [2]): 47.4%; half-life [3]: 1.1 h; clearance [4]: 43.2 mL/min/kg; bioavailability [5]: 49%; Papp [6]: 3.43 ×10⁻⁶ cm/s; Vd [7]: 1.44 L/kg; solubility [8]: 22.2 µM (≈ 8.98 µg/mL); Activity (Mus musculus [9]): Non-toxic; Activity (Mus musculus [10]): >55 mg/dL |
| COC[C@H](C)Oc1cc(C#Cc2cccc(O)c2)cc(C(=O)Nc2ccn(C)n2)c1 | 7.41 | – | – |
| COC[C@H](C)Oc1cc(C#Cc2cccc(N(C)C)c2)cc(C(=O)Nc2ccn(C)n2)c1 | 7.43 | 43.7 | – |
| CCN(CC)c1cccc(C#Cc2cc(O[C@@H](C)COC)cc(C(=O)Nc3ccn(C)n3)c2)c1 | 6.79 | – | – |
| COC[C@H](C)Oc1cc(C#Cc2cccc(NCCN(C)C)c2)cc(C(=O)Nc2ccn(C)n2)c1 | 8.22 | – | Activity (Mus musculus [2]): 56% |
| COC[C@H](C)Oc1cc(C#Cc2cccc(NCCN3CCCC3)c2)cc(C(=O)Nc2ccn(C)n2)c1 | 8.22 | 51.4 | – |
| COC[C@H](C)Oc1cc(C#Cc2cccc(NCCN3CCCCC3)c2)cc(C(=O)Nc2ccn(C)n2)c1 | 8.22 | 54 | – |
| COC[C@H](C)Oc1cc(C#Cc2cccc(NCCN3CCOCC3)c2)cc(C(=O)Nc2ccn(C)n2)c1 | 7.70 | 47.9 | – |
| COCCNc1cccc(C#Cc2cc(O[C@@H](C)COC)cc(C(=O)Nc3ccn(C)n3)c2)c1 | 7.41 | – | Activity (Mus musculus [2]): 41% |
| COC[C@H](C)Oc1cc(C#Cc2cccc(NCCn3ccnc3C)c2)cc(C(=O)Nc2ccn(C)n2)c1 | 8.05 | – | – |
| COC[C@H](C)Oc1cc(C#Cc2cccc(OC(C)C)c2)cc(C(=O)Nc2ccn(C)n2)c1 | 7.28 | – | – |
| COC[C@H](C)Oc1cc(C#Cc2cccc(OCC#N)c2)cc(C(=O)Nc2ccn(C)n2)c1 | 7.34 | – | – |
| COC[C@H](C)Oc1cc(C#Cc2cccc(OCCN3CCCC3)c2)cc(C(=O)Nc2ccn(C)n2)c1 | 8.22 | 51.6 | – |
| COC[C@H](C)Oc1cc(C#Cc2cccc(OCCN3CCCCC3)c2)cc(C(=O)Nc2ccn(C)n2)c1 | 8.15 | 46 | – |
| COC[C@H](C)Oc1cc(C#Cc2cccc(OCCN3CCOCC3)c2)cc(C(=O)Nc2ccn(C)n2)c1 | 7.80 | – | – |
| N[C@@H](CC(=O)N1CCn2c(nnc2C(F)(F)F)C1)Cc1cc(F)c(F)cc1F [SITAGLIPTIN] | – | – | Activity (Mus musculus [2]): 22.6% |
